Test [1] concerns Canis familiaris. Kind of test: Inhibition of ex vivo platelet aggregation in dogs after 24 hr of administration of iv bolus dose of 0.025 mg/kg. Type of test: functional. The settings on record: Canis lupus familiaris. The method in brief: (§1)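 Dogs received an iv bolus, mostly 0.025 mg/kg, with some tested at 0.05 mg/kg. Blood was sampled at 1, 5 and 24 h postdose. Ex vivo platelet aggregation was stimulated with ADP (100 μM) and reported as % inhibition; n = 2.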

Test [2] is filed under the species Homo sapiens. Kind of test: The compound was tested for their ability to inhibit ADP-stimulated platelet aggregation in human platelet rich plasma. Type of test: functional. The method in brief: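 IC50 for inhibition of ADP-induced aggregation in human platelet-rich plasma, determined in three donors.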
The test system of test [3] is Canis familiaris. As to the kind of experiment: Compounds having IC50 values less than 100 nM in the PRP assay were assessed for their ability to inhibit ex vivo platelet aggregation in dogs after 5 hr of administration of iv bolus dose of 0.025 mg/kg. The test is classed as functional. The settings on record: Canis lupus familiaris. The gist of the method:
as §1

Test [4] deals with Integrin alpha-IIb/beta-3 (Canis familiaris). As to the kind of experiment: Dissociation constant for unactivated Fibrinogen Receptor.
The target is the same in test [5]. Kind of test: Dissociation constant for activated Fibrinogen Receptor.
Test [6] is filed under the species Canis familiaris. Kind of test: The compound was tested for their ability to inhibit ADP-stimulated platelet aggregation in dog platelet rich plasma. The test is classed as functional. The settings on record: Canis lupus familiaris.
Test [7] relates to Canis familiaris. Kind of test: Inhibition of ex vivo platelet aggregation in dogs after 24 hr of administration of oral dose of 0.1 mg/kg. The settings on record: Canis lupus familiaris.
For test [8], the system named is Canis familiaris. Kind of test: Inhibition of ex vivo platelet aggregation in dogs after 6 hr of administration of oral dose of 0.1 mg/kg. Particulars: Canis lupus familiaris.
In test [9] the test system is Canis familiaris. As to the kind of experiment: Inhibition of ex vivo platelet aggregation in dogs after 2 hr of administration of oral dose of 0.1 mg/kg. Particulars: Canis lupus familiaris.
Test [10] has as its system Canis familiaris. As to the kind of experiment: Inhibition of ex vivo platelet aggregation in dogs after 1 hr of administration of oral dose of 0.1 mg/kg. Particulars: Canis lupus familiaris.
In test [11] the target is Integrin alpha-IIb/beta-3 (Canis familiaris). As to the kind of experiment: Dissociation constant for unactivated Fibrinogen Receptor. The source holds these as a separate data set.

The results in this text go back to ChEMBL document CHEMBL1132701, “Orally active isoxazoline glycoprotein IIb/IIIa antagonists with extended duration of action” (J Med Chem, 1999).

In general, inhibition in vivo refers to the share of the control response that was lost under treatment. Read a low inhibition in vivo as little suppression. The IC50 is the concentration needed to halve the response being measured. The low end stands for greater potency in that assay, the high end for weaker potency in that assay. What is called Kd is a measure of binding affinity in units of concentration. High values mean lower affinity, low ones higher affinity.

`Cc1ccccc1S(=O)(=O)N[C@@H](CNC(=O)CC1CC(c2ccc(C(=N)N)cc2)=NO1)C(=O)O` (stereo not given in full): the inhibition in vivo at 0.025 mg/kg in test [1] came to 99%; in [3], 97%. In [2], this compound registered an IC50 of 41 nM. In the case of `N=C(N)c1ccc(C2=NO[C@@H](CC(=O)NC[C@H](NS(=O)(=O)c3ccccc3)C(=O)O)C2)cc1`, the IC50 in [2] came to 190 nM. In turn, `CCCc1ccc(S(=O)(=O)N[C@@H](CNC(=O)CC2CC(c3ccc(C(=N)N)cc3)=NO2)C(=O)O)cc1` (stereo not given in full) had an IC50 in [2] of 130 nM. In turn, `Cc1cccc(S(=O)(=O)N[C@@H](CNC(=O)C[C@@H]2CC(c3ccc(C(=N)N)cc3)=NO2)C(=O)O)c1` [listing 1 of 2 here] came in with an inhibition in vivo at 0.025 mg/kg in test [1] of 16%. Consider `Cc1noc(C)c1S(=O)(=O)N[C@@H](CNC(=O)C[C@@H]1CC(c2ccc(C(=N)N)cc2)=NO1)C(=O)O`, for which the results for the IC50 in [2] and in test [6] were 29 nM and 21 nM, respectively. Also, the Kd in test [4] was determined as 3.7 nM; in test [5], 2.7 nM. On to `Cc1cccc(S(=O)(=O)N(C)[C@@H](CNC(=O)C[C@H]2CC(c3ccc(C(=N)N)cc3)=NO2)C(=O)O)c1`, for which 95 nM corresponded to half-maximal inhibition in test [2] (IC50).

In test [2], `N=C(N)c1ccc(C2=NO[C@@H](CC(=O)NC[C@H](NS(=O)(=O)c3ccccc3Br)C(=O)O)C2)cc1` displayed a 50% inhibitory concentration (IC50) of 36 nM. Further, the inhibition in vivo at 0.1 mg/kg amounted to 40% in [7], 73% in test [8] and 29% in test [9]. `N=C(N)c1ccc(C2=NOC(CC(=O)NC[C@H](NS(=O)(=O)c3cccc4cccnc34)C(=O)O)C2)cc1` (stereo not given in full) gave an inhibition in vivo at 0.025 mg/kg in [1] of 67%. In test [2], this compound registered an IC50 of 81 nM. The compound `Cc1ccccc1S(=O)(=O)N[C@@H](CNC(=O)C[C@H]1CC(c2ccc(C(=N)N)cc2)=NO1)C(=O)O` had an IC50 in test [2] of 130 nM. Moreover, the inhibition in vivo at 0.1 mg/kg in [7] turned out to be 65%; in [8] it was 92%; in [10], 39%.

The compound `Cc1ccc(S(=O)(=O)N[C@@H](CNC(=O)CC2CC(c3ccc(C(=N)N)cc3)=NO2)C(=O)O)cc1` (stereo not given in full) had an IC50 in [2] of 37 nM. In test [1], `CC(=O)Nc1cnc(S(=O)(=O)N[C@@H](CNC(=O)CC2CC(c3ccc(C(=N)N)cc3)=NO2)C(=O)O)s1` (stereo not given in full) had an inhibition in vivo at 0.025 mg/kg of 68%. The same compound yielded an IC50 in test [2] of 53 nM. In [2], `Cc1ccc(NS(=O)(=O)N[C@@H](CNC(=O)CC2CC(c3ccc(C(=N)N)cc3)=NO2)C(=O)O)cc1` (stereo not given in full) returned a half-maximal inhibitory concentration (IC50) of 72 nM. In [2], `N=C(N)c1ccc(C2=NOC(CC(=O)NC[C@H](NS(=O)(=O)c3cccs3)C(=O)O)C2)cc1` (stereo not given in full) returned a half-maximal inhibitory concentration (IC50) of 24 nM. In turn, `N=C(N)c1ccc(C2=NOC(CC(=O)NC[C@H](NS(=O)(=O)c3ccccc3C(F)(F)F)C(=O)O)C2)cc1` (stereo not given in full) yielded an inhibition in vivo at 0.025 mg/kg in [1] of 45%. `Cn1cnc(S(=O)(=O)N[C@@H](CNC(=O)CC2CC(c3ccc(C(=N)N)cc3)=NO2)C(=O)O)c1` (stereo not given in full): the IC50 in [2] turned out to be 110 nM. In the case of `N=C(N)c1ccc(C2=NOC(CC(=O)NC[C@H](NS(=O)(=O)c3cccc4nsnc34)C(=O)O)C2)cc1` (stereo not given in full), the inhibition in vivo at 0.025 mg/kg in test [1] is 0%. In addition, in test [2], half-maximal inhibition (IC50) was put at 91 nM. Regarding `Cc1nc(C)c(S(=O)(=O)N[C@@H](CNC(=O)CC2CC(c3ccc(C(=N)N)cc3)=NO2)C(=O)O)s1` (stereo not given in full), the inhibition in vivo at 0.025 mg/kg in test [1] was found to be 8%; in [3], 54%. The IC50 in test [2] was 36 nM. `N=C(N)c1ccc(C2=NOC(CC(=O)NC[C@H](NS(=O)(=O)c3ccc(Br)cc3)C(=O)O)C2)cc1` (stereo not given in full): inhibition in test [2] was half-maximal at 51 nM (IC50). Still for that read-out and setting: the figure for `CCCS(=O)(=O)N[C@@H](CNC(=O)CC1CC(c2ccc(C(=N)N)cc2)=NO1)C(=O)O` (stereo not given in full) is 17 nM.

`N=C(N)c1ccc(C2=NOC(CC(=O)NC[C@H](NS(=O)(=O)c3ccccc3-c3ccccc3)C(=O)O)C2)cc1` (stereo not given in full) registered an inhibition in vivo at 0.025 mg/kg in [1] of 65%. The midpoint of inhibition in test [2], the IC50, lay at 80 nM. In test [1], `N=C(N)c1ccc(C2=NOC(CC(=O)NC[C@H](NS(=O)(=O)Cc3ccccc3)C(=O)O)C2)cc1` (stereo not given in full) showed an inhibition in vivo at 0.025 mg/kg of 26%. The compound also returned an IC50 in [2] of 39 nM. Turning to `Cc1cccc(S(=O)(=O)N[C@@H](CNC(=O)Cc2cc(-c3ccc(C(=N)N)cc3)no2)C(=O)O)c1`, it took 69 nM to reach half-maximal inhibition in test [2] (IC50). Regarding `Cc1ccc(S(=O)(=O)N[C@@H](CNC(=O)CC2CC(c3ccc(C(=N)N)cc3)=NO2)C(=O)O)o1` (stereo not given in full), in [2], the IC50 worked out at 160 nM. Regarding `N=C(N)c1ccc(C2=NOC(CC(=O)NC[C@H](NS(=O)(=O)NCCc3ccccc3)C(=O)O)C2)cc1` (stereo not given in full), the concentration for half-maximal inhibition (IC50) in [2] came to 70 nM. In turn, `N=C(N)c1ccc(C2=NOC(CC(=O)NC[C@H](NS(=O)(=O)c3ccc(C(F)(F)F)cc3)C(=O)O)C2)cc1` (stereo not given in full) had an IC50 in test [2] of 170 nM. On the same count and under the same terms, the result for `N=C(N)c1ccc(C2=NOC(CC(=O)NC[C@H](NS(=O)(=O)c3cnn(-c4ccccc4)c3)C(=O)O)C2)cc1` (stereo not given in full) reads 72 nM; that for `N=C(N)c1ccc(C2=NOC(CC(=O)NC[C@H](NS(=O)(=O)c3cccc4ccccc34)C(=O)O)C2)cc1` (stereo not given in full), 55 nM.

In test [1], `Cc1noc(C)c1S(=O)(=O)N[C@@H](CNC(=O)CC1CC(c2ccc(C(=N)N)cc2)=NO1)C(=O)O` (stereo not given in full) gave an inhibition in vivo at 0.025 mg/kg of 33%. The same compound had an IC50 in test [2] of 34 nM. For `Cc1noc(C)c1S(=O)(=O)N[C@H](CNC(=O)C[C@H]1CC(c2ccc(C(=N)N)cc2)=NO1)C(=O)O`, the Kd in test [11] was found to be 24.1 nM; in [5], 5.9 nM. Also, the values for the IC50 in [2] and in [6] were 23 nM and 25 nM, respectively. `CN(Cc1ccccc1)S(=O)(=O)N[C@@H](CNC(=O)CC1CC(c2ccc(C(=N)N)cc2)=NO1)C(=O)O` (stereo not given in full) returned an IC50 in [2] of 86 nM. Still for that read-out and setting: the figure for `N=C(N)c1ccc(C2=NOC(CC(=O)NC[C@H](NS(=O)(=O)c3ccc4ccccc4c3)C(=O)O)C2)cc1` (stereo not given in full) is 140 nM; for `N=C(N)c1ccc(C2=NO[C@@H](CC(=O)NC[C@H](NS(=O)(=O)c3ccccc3C(F)(F)F)C(=O)O)C2)cc1` it is 89 nM. On to `N=C(N)c1ccc(C2=NOC(CC(=O)NC[C@H](NS(=O)(=O)c3cccc(C(F)(F)F)c3)C(=O)O)C2)cc1` (stereo not given in full), for which the concentration for half-maximal inhibition (IC50) in [2] worked out at 120 nM. Consider `N=C(N)c1ccc(C2=NOC(CC(=O)NC[C@H](NS(=O)(=O)c3cccc(Br)c3)C(=O)O)C2)cc1` (stereo not given in full), for which the IC50 in test [2] worked out at 60 nM. `Cc1cccc(S(=O)(=O)N[C@@H](CNC(=O)C[C@@H]2CC(c3ccc(C(=N)N)cc3)=NO2)C(=O)O)c1` [listing 2 of 2 here]: in test [2], the IC50 was determined as 35 nM. This IC50 is about 1.7-fold lower than that of the compound before.

For `Cc1ccccc1S(=O)(=O)N[C@@H](CNC(=O)C[C@@H]1CC(c2ccc(C(=N)N)cc2)=NO1)C(=O)O`, the IC50 in [2] was 110 nM. In the case of `CCCCS(=O)(=O)N[C@@H](CNC(=O)CC1CC(c2ccc(C(=N)N)cc2)=NO1)C(=O)O` (stereo not given in full), the IC50 in [2] is 42 nM. Against the preceding compound, the IC50 is about 2.6-fold lower. In [2], `CC(C)NS(=O)(=O)N[C@@H](CNC(=O)CC1CC(c2ccc(C(=N)N)cc2)=NO1)C(=O)O` (stereo not given in full) returned an IC50 of 51 nM. With `Cc1noc(C)c1S(=O)(=O)N[C@H](CNC(=O)C[C@@H]1CC(c2ccc(C(=N)N)cc2)=NO1)C(=O)O`, the Kd in test [11] amounted to 253 nM; in test [5] it was 186 nM. Besides, the IC50 in test [2] was determined as 120 nM; in test [6], 170 nM. In [2], `CC(C)CNS(=O)(=O)N[C@@H](CNC(=O)CC1CC(c2ccc(C(=N)N)cc2)=NO1)C(=O)O` (stereo not given in full) had an IC50 of 52 nM.
